This is a sample that favours compounds with a hit; in the whole collection about 1.7% have one here.
CaV13 ICDI inh – Primary screen for inhibitors of IQ motif and Ca2+-dependent inactivation inhibitor domain binding in CACNA1D, Förster resonance energy transfer in living cells, …. HEK cells, CFP/YFP FRET ICDI-IQ, plate reader, 10 min; percent FRET-ratio fall versus neutral wells. inhibition, % at 12.3 µM. 340,000 tested, 0.098% active;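 active = mean replicate inhibition of at least 30% and at least 1% of replicates passing that level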
Ecoli rRNA inh – inhibits bacterial ribosomal RNA function over humanized ribosomes; E. coli WT GFP vs humanized-ribosome RFP mutants, fluorescence, 24 h; stronger effect = lower value; DMSO median 0, no signal -100; 350,000 tested, 1.6% active; GFP signal change (wild-type ribosome), % (test concentration not listed);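 active = significant combined selectivity score with lowered wild-type GFP, culture density cut under 30%, mutant RFP and density less affected; inactive = any of these conditions unmet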
CFTR F508del cor – CFTR F508del correction in bronchial cells; CFBE cells, YFP halide quenching; stimulated with forskolin plus potentiator P3; % fluorescence drop versus neutral controls; activity (quench increase), % at 7.58 µM; 350,000 tested, 0.36% active;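 active = mean added fluorescence quench of at least 8% versus neutral control, with both replicates also reaching 8%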;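 note: cells transiently co-express mutant CFTR-F508del with the halide-sensitive YFP; corrector assay measuring rescue of mutant channel to the surface after 24 h compound exposure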
Cneo AK release – Cryptococcus neoformans lysis via adenylate kinase release. C. neoformans lysis, adenylate kinase release luminescence, 4 h; normalised: neutral wells 0, clomiphene wells 100. lysis activity, % at 15 µM. 360,000 tested, 0.2% active. AID 651654;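 active = mean lysis activity across replicates of at least 80%, whatever share of replicates individually reach that level; inactive = mean lysis activity below 80%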
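Material – Cryptococcus neoformans yeast cells · Quantity – 5 × 10^6 yeast cells/mL · Buffer or medium – YPD medium · Compound – single dose · Timing – 4 h static compound exposure, 37 °C, read 1 h post-reagent · Signal – adenylate kinase release luminescence · Read-out basis – lysis from increased AK signal · Benchmarks – Clomiphene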
Large screens that a line does not name were inactive; ! = not active in a repeat.

C[C@H](CO)N1C[C@H](C)[C@H](CN(C)S(=O)(=O)c2ccc(F)cc2)Oc2ccc(NC(=O)CCN3CCOCC3)cc2C1=O	none (no result: CaV13 ICDI inh)
CCOC(=O)Nc1ccc(C(=O)Oc2ccccc2)c(O)c1	Ecoli rRNA inh -32
CO[C@@H]1CN(C)C(=O)c2ccc(NS(C)(=O)=O)cc2OC[C@@H](C)N(Cc2cccnc2)C[C@H]1C	none (no result: CaV13 ICDI inh, Cneo AK release)
CS(=O)(=O)N1[C@H](C(=O)NCCc2ccncc2)[C@@H](CO)[C@@H]2Cn3c(ccc(C4=CCCC4)c3=O)[C@@H]21	none (no result: CaV13 ICDI inh, CFTR F508del cor)
C[C@H]1CN([C@@H](C)CO)S(=O)(=O)c2ccc(Br)cc2O[C@H]1CN(C)S(=O)(=O)c1ccccc1F	Cneo AK release 104!
O=C(N/N=C/c1c(O)ccc2ccccc12)c1ccc(CO)nc1	CFTR F508del cor 14
Cc1noc(C)c1NC(=O)Nc1ccc2c(c1)CC(=O)N([C@H](C)CO)C[C@H](C)[C@@H](CN(C)S(=O)(=O)c1c(C)noc1C)O2	none (no result: CaV13 ICDI inh, CFTR F508del cor, Cneo AK release)
Cc1ccc(NC(=O)Cn2c(CCC(=O)O)ccc2-c2ccc(Cl)cc2)cc1	Ecoli rRNA inh -25 (no result: CaV13 ICDI inh)
COc1c(F)c(F)c(C(=O)Nc2ccc3oc(-c4ccncc4)nc3c2)c(F)c1F	none (no result: Ecoli rRNA inh, CFTR F508del cor)
Cc1sc2ncnc(N3CCC(C(=O)NNC(=O)COc4cccc(C(F)(F)F)c4)CC3)c2c1C	Ecoli rRNA inh -19 (no result: Cneo AK release)
Nc1nn2c(-c3ccccc3)cc(=O)[nH]c2c1N=Nc1ccc(Br)cc1	Ecoli rRNA inh -29 (no result: Cneo AK release)
O=C(NCCN1CCC(n2c(=O)[nH]c3ccccc32)CC1)N1c2ccccc2Sc2ccccc21	Ecoli rRNA inh -36 (no result: Cneo AK release)
CC(C)NC(=O)Nc1ccc2c(c1)C(=O)N([C@@H](C)CO)C[C@H](C)[C@@H](CN(C)C(=O)CCC(F)(F)F)OCCCC[C@H](C)O2	Cneo AK release 96 (no result: CaV13 ICDI inh)
CC(C)NC(=O)N1C[C@@H]2[C@H](c3ccccc31)[C@H](CO)N2C(=O)c1ccncc1	none (no result: CaV13 ICDI inh)
O=C(C[C@@H]1C[C@H]2c3cc(NC(=O)C4CCC4)ccc3O[C@H]2[C@H](CO)O1)NCCN1CCCCC1	none (no result: CaV13 ICDI inh)
CO[C@H]1CN(C)C(=O)c2cc(NC(C)=O)ccc2OC[C@H](C)N(C(=O)Cc2cccnc2)C[C@H]1C	none (no result: CaV13 ICDI inh)
C[C@H]1CN([C@@H](C)CO)S(=O)(=O)c2ccc(C#Cc3cccc(F)c3)cc2O[C@@H]1CN(C)C	Cneo AK release 94 (no result: CaV13 ICDI inh)
CC(=O)Nc1sc(N/N=C/c2ccc(N(C)C)cc2)nc1-c1ccc(C)cc1	Ecoli rRNA inh -33
C[C@H]1CN([C@@H](C)CO)S(=O)(=O)c2ccc(C3=CCCC3)cc2O[C@@H]1CN(C)CC1CCOCC1	none (no result: CaV13 ICDI inh)
Cc1cc(/C=N/NC(N)=S)c(C)n1-c1ccc(Cl)c(Cl)c1	none (no result: CFTR F508del cor, Cneo AK release)
CC(C)(C)C1CCC(C(=O)Nc2ccc(N3CCOCC3)cc2N2CCOCC2)CC1 (stereo not drawn)	Ecoli rRNA inh -20
C[C@@H]1CCCCO[C@@H](CN(C)Cc2ccncc2)[C@@H](C)CN([C@H](C)CO)C(=O)c2cc(NC(=O)CCCN(C)C)ccc2O1	none (no result: CaV13 ICDI inh)
COc1cccc(-c2ccc(CC[C@H]3O[C@H]4CC[C@H](CO)O[C@H]4C[C@@H]3NC(=O)CN(C)C)cc2)c1	none (no result: CaV13 ICDI inh, Ecoli rRNA inh, Cneo AK release)
CN1C(=O)c2cc(NC(=O)C3CCOCC3)ccc2OC[C@H]2O[C@H](CC(=O)O)CC[C@H]21	none (no result: CaV13 ICDI inh)
O=[N+]([O-])c1ccc(/C=N/NC(=S)Nc2ccc(Cl)cc2Cl)s1	Ecoli rRNA inh -19
C[C@@H]1CCCCO[C@H](CN(C)S(=O)(=O)c2cccs2)[C@@H](C)CN([C@@H](C)CO)C(=O)c2cc(NC(=O)CCC(F)(F)F)ccc2O1	Cneo AK release 94 (no result: CaV13 ICDI inh)
O=C(CN1CCN(S(=O)(=O)c2ccc(F)c(Cl)c2)CC1)N1CCc2ccccc2C1	CFTR F508del cor 16
COc1ccc(S(=O)(=O)N2CCCCN3[C@@H](CO)[C@H](c4ccc(C#CC(C)C)cc4)[C@@H]3C2)cc1	Ecoli rRNA inh -46 (no result: CaV13 ICDI inh)
Cc1ccc2cc(CN(CCc3ccccc3)C(=S)NCCCN(C)C)c(=O)[nH]c2c1	none
C[C@H](CO)N1C[C@H](C)[C@H](CN(C)C(=O)c2ccc3c(c2)OCO3)Oc2cc(C#Cc3ccccc3F)ccc2S1(=O)=O	CFTR F508del cor 8.8 (no result: CaV13 ICDI inh)
N#Cc1c(-c2ccco2)ccn(Cc2cccc(F)c2)c1=O	Ecoli rRNA inh -16.9
CC(C)(C)c1ccc(C(=O)NNc2cc(N3CCOCC3)nc(N3CCOCC3)n2)cc1	none (no result: Cneo AK release)
Cc1nc([N+](=O)[O-])c(C(=O)OCc2cccc(Br)c2)n1C	Ecoli rRNA inh -18
COc1ccc(C#Cc2ccc3c(c2)O[C@H](CN(C)C(=O)Nc2cccc(OC)c2)[C@H](C)CN([C@@H](C)CO)S3(=O)=O)cc1	Cneo AK release 86 (no result: CaV13 ICDI inh)
CCC1(C2=CCCCC2)C(=O)NC(=S)N=C1N (stereo not drawn)	CFTR F508del cor 8.7
N#C/C(=N/O)c1nc(-c2ccc(F)cc2)cs1	Ecoli rRNA inh -41 (no result: Cneo AK release)
CCOC(=O)C1=CCN(S(=O)(=O)c2cccc(Cl)c2)C1c1cccc(Cl)c1 (stereo not drawn)	none (no result: Cneo AK release)
O=C(Nc1ccc2c(c1)OCCO2)C(=S)NCc1ccccc1	Ecoli rRNA inh -32 (no result: CaV13 ICDI inh, Cneo AK release)
O=C1OC(c2ccc3ccccc3c2O)(c2ccc3ccccc3c2O)c2ccccc21	Ecoli rRNA inh -41
COCC#Cc1cnc2c(c1)C(=O)N([C@@H](C)CO)C[C@@H](C)[C@@H](CN(C)C(=O)C1CC1)O2	Cneo AK release 86.6 (no result: CaV13 ICDI inh)
C[C@H](CO)N1C[C@H](C)[C@@H](CN(C)S(=O)(=O)c2ccc(F)cc2)Oc2ccc(NC(=O)CCC(F)(F)F)cc2CC1=O	none (no result: CaV13 ICDI inh)
COc1cccc(CN(C)C[C@@H]2OCc3ccccc3-c3c(n(C)c4ccccc34)C(=O)N([C@H](C)CO)C[C@@H]2C)c1	none (no result: CaV13 ICDI inh, Cneo AK release)
O[Si](CCCN1CCCCC1)(c1ccc(F)cc1)C1CCCCC1 (stereo not drawn)	CFTR F508del cor 8.8 (no result: Ecoli rRNA inh)
Nc1nnc(SCC(=O)Nc2ccc(Cl)c(C(=O)O)c2)s1	none (no result: Cneo AK release)
Cc1csc(SC(C)c2nc3scc(-c4ccccc4)c3c(=O)[nH]2)n1 (stereo not drawn)	Ecoli rRNA inh -23.6 (no result: Cneo AK release)
Cc1ccc(OCC(=O)Nn2c(C)nc3ccccc3c2=O)c(C(C)C)c1	Ecoli rRNA inh -22
COc1ccc(NC(=O)N[C@H]2C=C[C@@H](CC(=O)NC3CCC3)O[C@H]2CO)cc1	none (no result: CaV13 ICDI inh)
CN(Cc1ccccc1)C(=O)C(C(=O)c1ccc(F)cc1)n1cc(Cl)ccc1=O (stereo not drawn)	Ecoli rRNA inh -29.8 (no result: Cneo AK release)
O=C(CCn1cnc2ccccc21)N/N=C/C=C/c1ccccc1	none (no result: Ecoli rRNA inh)
N#C[C@H]1[C@H](c2ccc(-c3cccc(F)c3)cc2)[C@H](CO)N1C(=O)c1cccnc1	none (no result: CaV13 ICDI inh)
CCOc1ccc(/C=N/NC(=S)NC2CC3CCC2C3)cc1 (stereo not drawn)	Ecoli rRNA inh -16.8
O=C(CNCc1cccc2ccccc12)Nc1ccccc1[N+](=O)[O-]	Ecoli rRNA inh -31 (no result: CaV13 ICDI inh, Cneo AK release)
CCOc1ccc2c(c1)C(C)=CC(C)(C)N2S(=O)(=O)c1ccc(F)cc1	CFTR F508del cor 10
N#CCCN(C(=O)COC(=O)c1ccc2c(c1)OCO2)c1ccccc1	none
CCOc1ccc(/C=N/NC(=S)NC2CC3CC2C2C=CCC32)cc1 (stereo not drawn)	none
Cc1onc(-c2c(F)cccc2Cl)c1C(=O)Nc1ccccc1N1CCOCC1	Ecoli rRNA inh -28
COC(=O)c1cc2c(c3c4ccccc4n(S(=O)(=O)c4ccccc4)c13)C(=O)N(Cc1ccco1)C2	none (no result: Cneo AK release)
CC(C)C#Cc1ccc([C@@H]2[C@H](CO)N3C(=O)CN(S(=O)(=O)c4ccccc4)C[C@@H]23)cc1	none (no result: CaV13 ICDI inh, Cneo AK release)
CNC(=O)CC1C(=O)N(C)C(=S)N1NC(=O)c1ccccc1 (stereo not drawn)	none
